In ChEMBL document CHEMBL1671806, “New imidazolidinedione derivatives as antimalarial agents” (Bioorg Med Chem, 2011):
Converted amounts (≈) assume the structure as drawn. The source made the active and inactive calls. The rule behind the calls is not given here.

Columns and labels:
[1] = system: Plasmodium cynomolgi; assay: Antiplasmodial activity against Plasmodium cynomolgi sporozoites infected in Rhesus monkey assessed as relapse time at 10 mg/kg/day, po administered for 7 consecutive days
[2] = system: Plasmodium falciparum; assay: Antimicrobial activity against Plasmodium falciparum D6 by microdilution method; format: functional, organism-based
[3] = species: Mus musculus; assay: Metabolic stability in mouse liver microsome by LC-MS/MS method; settings: liver microsomes
[4] = system: Plasmodium berghei; assay: Antiplasmodial activity against Plasmodium berghei sporozoites infected in orally dosed mouse assessed as cure from infection 160 mg/kg/day, po administered for three consecutive days before infection measured after at day 31; format: functional, organism-based
How it was run: (§1)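 Mice were inoculated with P. berghei sporozoites. For oral dosing, compounds were ground and suspended in hydroxyethylcellulose plus Tween 80; for sc dosing, they were suspended in peanut oil. Doses were given once daily on three consecutive days: the day before, 4 h before, and the day after inoculation. Several dose levels were used, up to 320 mg/kg/day. Cure was scored.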

[5] = system: Plasmodium falciparum; assay: Antimicrobial activity against Plasmodium falciparum W2 by microdilution method; format: functional, organism-based
[6] = system: Plasmodium berghei; assay: Antiplasmodial activity against Plasmodium berghei sporozoites infected in orally dosed mouse administered for three consecutive days one day before infection; format: functional; settings: po, 24 h, read-out: MED
How it was run: as §1

[7] = species: Homo sapiens; assay: Metabolic stability in human liver microsome by LC-MS/MS method; settings: liver microsomes
[8] = Toxicity in Plasmodium berghei sporozoites infected orally dosed mouse administered for three consecutive days one day before infection; format: organism-based; settings: in vivo, po
How it was run: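 Mice received P. berghei sporozoites. Each compound was ground and suspended in hydroxyethylcellulose plus Tween 80, then given orally at several dose levels up to 320 mg/kg/day. Dosing was once daily for three consecutive days: the day before, 4 h before, and the day after sporozoite inoculation.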

[9] = system: Plasmodium falciparum; assay: Antimicrobial activity against Plasmodium falciparum TM91C235 by microdilution method; format: functional, organism-based
[10] = system: Plasmodium cynomolgi; assay: Antiplasmodial activity against Plasmodium cynomolgi sporozoites infected in Rhesus monkey assessed as delay in detection of parasites in blood at 0.316 mg/kg/day, po administered for three consecutive days before infection; format: functional
[11] = system: Plasmodium cynomolgi; assay: Antiplasmodial activity against Plasmodium cynomolgi sporozoites infected in Rhesus monkey assessed as duration for detection of parasites in blood at 0.316 mg/kg/day, po administered for three consecutive days before infection (reference value: 8 days); format: functional
[12] = system: Plasmodium cynomolgi; assay: Antiplasmodial activity against Plasmodium cynomolgi sporozoites infected in Rhesus monkey assessed as duration for detection of parasites in blood at 50 mg/kg/day, po administered for three consecutive days before infection (reference value: 8 days); format: functional
[13] = system: Plasmodium cynomolgi; assay: Antiplasmodial activity against Plasmodium cynomolgi sporozoites infected in Rhesus monkey assessed as duration for detection of parasites in blood at 30 mg/kg/day, im administered for three consecutive days before infection (reference value: 8 days); format: functional; settings: route intramuscular
[14] = system: Plasmodium cynomolgi; assay: Antiplasmodial activity against Plasmodium cynomolgi sporozoites infected in Rhesus monkey assessed as delay in detection of parasites in blood at 50 mg/kg/day, po administered for three consecutive days before infection; format: functional
[15] = system: Plasmodium cynomolgi; assay: Antiplasmodial activity against Plasmodium cynomolgi sporozoites infected in Rhesus monkey assessed as delay in detection of parasites in blood at 30 mg/kg/day, im administered for three consecutive days before infection; format: functional; settings: route intramuscular
[16] = Plasmodium falciparum, D6, read-out: IC50
[17] = Plasmodium falciparum, W2, read-out: IC50
[18] = Plasmodium falciparum, TM91C235, read-out: IC50

Structure (SMILES)	Time [1]	IC50 [2, 16]	half-life [3]	Activity [4]	IC50 [5, 17]	minimal effective dose [6]	half-life [7]	MTD at 3 days [8]	IC50 [9, 18]	Time [10]	Time [11]	IC50 [2]	IC50 [5]	IC50 [9]	Time [12]	Time [13]	Time [14]	Time [15]
CCN(CC)CCCC(C)Nc1ccnc2cc(Cl)ccc12 (stereo not given) [CHLOROQUINE]	11 days																	
CCON/C(=N\C1=NC(=O)C(=O)N1C(C)C)Nc1ccc(Cl)c(Cl)c1		> 5 µg/mL	> 1 h	Active	> 5 µg/mL	160 mg/kg/day	> 1 h	< 40 mg/kg/day	> 5 µg/mL									
COc1cc(C)c2c(Oc3cccc(C(F)(F)F)c3)c(OC)cc(NC(C)CCCN)c2n1 (stereo not given) [TAFENOQUINE]										2 days	10 days							
CC(C)N1C(=O)C(=O)N=C1/N=C(\NCC(C)(C)C)Nc1ccc(Cl)c(Cl)c1		1.1 µg/mL (≈ 2.67 µM)	> 1 h	Active	0.37 µg/mL (≈ 0.897 µM)	160 mg/kg/day	> 1 h	≥ 320 mg/kg/day	0.95 µg/mL (≈ 2.3 µM)			1.1 µg/mL (≈ 2.67 µM)	0.37 µg/mL (≈ 0.897 µM)	0.95 µg/mL (≈ 2.3 µM)				
CC(C)N/C(=N\C1=NC(=O)C(=O)N1C(C)C)Nc1ccc(Cl)c(Cl)c1		> 6 µg/mL	> 1 h	Active	> 6 µg/mL	160 mg/kg/day	> 1 h	≥ 160 mg/kg/day							11 days	62 days	3 days	54 days
CC(C)N1C(=O)C(=O)N=C1/N=C(/Nc1ccc(Cl)c(Cl)c1)NC1C2CC3CC(C2)CC1C3 (stereo not given)		0.81 µg/mL (≈ 1.7 µM)	0.124 h		2.68 µg/mL (≈ 5.63 µM)	> 320 mg/kg/day	0.093 h	≥ 320 mg/kg/day	2.07 µg/mL (≈ 4.35 µM)			0.81 µg/mL (≈ 1.7 µM)	2.68 µg/mL (≈ 5.63 µM)	2.07 µg/mL (≈ 4.35 µM)				
C=CCON/C(=N\C1=NC(=O)C(=O)N1C(C)C)Nc1ccc(Cl)c(Cl)c1		8.5 µg/mL (≈ 21.3 µM)	> 1 h	Active	6.7 µg/mL (≈ 16.8 µM)	160 mg/kg/day	> 1 h	120 mg/kg/day	> 15 µg/mL			8.5 µg/mL (≈ 21.3 µM)	6.7 µg/mL (≈ 16.8 µM)					
CC(C)N1C(=O)C(=O)N=C1/N=C(\NCCN1CCCC1)Nc1ccc(Cl)c(Cl)c1		> 5 µg/mL	0.886 h		1.32 µg/mL (≈ 3 µM)	> 160 mg/kg/day	> 1 h	≥ 160 mg/kg/day	> 5 µg/mL				1.32 µg/mL (≈ 3 µM)					
CC(C)N1C(=O)C(=O)N=C1/N=C(\NOC(C)(C)C)Nc1ccc(Cl)c(Cl)c1		2.75 µg/mL (≈ 6.64 µM)	> 1 h		1.14 µg/mL (≈ 2.75 µM)	> 160 mg/kg/day	> 1 h	≥ 160 mg/kg/day	3.36 µg/mL (≈ 8.11 µM)			2.75 µg/mL (≈ 6.64 µM)	1.14 µg/mL (≈ 2.75 µM)	3.36 µg/mL (≈ 8.11 µM)				
CC(C)N1C(=O)C(=O)N=C1/N=C(\NCCCN(C)C)Nc1ccc(Cl)c(Cl)c1		> 5 µg/mL	> 1 h		> 5 µg/mL	> 160 mg/kg/day	> 1 h	≥ 160 mg/kg/day	> 5 µg/mL									
CN/C(=N\C1=NC(=O)C(=O)N1C(C)C)Nc1ccc(Cl)c(Cl)c1		> 5 µg/mL	> 1 h		> 5 µg/mL	> 320 mg/kg/day	> 1 h	≥ 320 mg/kg/day	> 5 µg/mL									
